CHO parental Ca – counter-screen: ATP calcium response change in parental CHO cells; parental CHO-K1, ATP-induced calcium, Fluo-8 fluorescence; inhibition, % at 5.6 µM; 330,000 compounds, 0.63% hits; AID 463079;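 active means inhibition above that plate's mean sample inhibition plus 3 SD, cut at about 26% in these data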;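 further: 0% = ATP-challenged DMSO wells and 100% = DMSO wells without ATP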
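Assay system: untransfected parental CHO cell line. Also added: ATP agonist challenge. Dosing: one dose, 5.6 µM nominal. Measured by: Fluo-8 fluorescence. Read-out: % inhibition. Benchmarks: ATP wells versus no-ATP DMSO wells. Repeats: no replicates.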
GPR7 antag – blocks human GPR7 receptor signaling; P48145; GPR7-expressing cells, fluorescence antagonist assay; inhibition, % at 4.4 µM; 290,000 compounds, 1.1% hits; AID 1861; in the data active means inhibition above about 16%, passing the limit was not always enough;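 further: cells stimulated with the agonist NPW; 0% = agonist with vehicle and 100% = vehicle without agonist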
TAAR1 antag – antagonists of human TAAR1. Q96RJ0. CHO RD-HGA16 TAAR1, Fluo-8 calcium fluorescence, antagonist. inhibition, % at 3 µM. 360,000 compounds, 1.5% hits;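 active means inhibition above a per-plate cutoff, the mean inhibition of test compounds on that plate plus 3 SD, cut at about 49% in these data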;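 further: 0% = DMSO plus EC80 beta-PEA response and 100% = DMSO alone without agonist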
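Material: RD-HGA16 CHO cells with stable hTAAR1 and Gα16; Dosing: single nominal final test compound concentration of 3 µM; Schedule: seeding 17-24 h prior, 75-min 37 °C, 30-min RT dye loading; Detection: kinetic Fluo-8 calcium fluorescence measurement; Measure: % inhibition from peak post-agonist over basal fluorescence ratio; Benchmarks: vehicle and agonist controls.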
OX1R antag-1 – blocks the human orexin 1 receptor. inhibition, % at 5 µM. O43613. CHO/OX1R cells, Fluo-8 calcium fluorescence, orexin A. 330,000 compounds, 0.43% hits;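 active means inhibition above its plate's threshold, mean inhibition of all tested compounds on the plate plus 3 SD, cut at about 37% in these data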;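 further: 0% = orexin A challenge wells and 100% = SB-334867-A antagonist wells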
Target sequence (O43613 whole entry, looked up): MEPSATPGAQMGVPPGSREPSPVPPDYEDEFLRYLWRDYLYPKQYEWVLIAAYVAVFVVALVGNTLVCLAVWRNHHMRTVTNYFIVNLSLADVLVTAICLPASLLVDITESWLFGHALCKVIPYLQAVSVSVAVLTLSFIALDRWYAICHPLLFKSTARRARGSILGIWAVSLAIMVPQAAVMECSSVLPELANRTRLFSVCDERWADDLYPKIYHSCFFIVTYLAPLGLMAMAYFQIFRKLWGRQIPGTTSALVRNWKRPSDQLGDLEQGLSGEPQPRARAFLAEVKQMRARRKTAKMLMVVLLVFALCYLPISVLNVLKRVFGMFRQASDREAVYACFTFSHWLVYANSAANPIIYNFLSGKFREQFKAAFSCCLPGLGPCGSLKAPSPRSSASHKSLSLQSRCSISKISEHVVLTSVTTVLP
OX1R antag-2 – OX1R (human) antagonism | 330,000 compounds, 1.8% hits | AID 485270 | inhibition, % at 6.6 µM | OX1R-expressing cells, FRET antagonist read-out | O43613; in the data active means inhibition mostly above about 38%, no sharp cut-off; inactive means mostly below about 40%;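 further: 0% = agonist challenge alone and 100% = reference antagonist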
TAAR1 agonist – agonists of human TAAR1. Q96RJ0. CHO RD-HGA16 TAAR1, Fluo-8 calcium fluorescence; vehicle wells 0%, saturating PEA agonist 100%. 360,000 compounds, 0.99% hits. activation, % at 3 µM;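 active means activation above the mean activation of all test compounds in the run plus 3 SD, cut at about 38% in these data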
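Test system: RD-HGA16 (CHO) cells co-expressing Gα16 and hTAAR1 | Doses: Single dose, 3 µM | Schedule: 17-24 h seeding, 75 min 37 °C dye, 30 min RT | Evaluation: % activation from peak over basal fluorescence ratio, DMSO-to-PEA scaled | Technique: Kinetic Fluo-8 calcium fluorescence | Benchmarks: Low control DMSO, high control PEA (EC100)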
GPR7 antag conf – human GPR7 antagonism, confirmation assay; shares compounds with GPR7 antag; GPR7-expressing cells, calcium fluorescence antagonist mode; inhibition, % at 4.4 µM; 2,400 compounds, 52% hits; in the data active means inhibition above about 24%;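 further: stimulated with the GPR7 agonist NPW; 0% = agonist plus vehicle and 100% = vehicle alone without agonist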
MCHR1 antagonist – antagonizes human MCHR1, a GPR7 antagonist counter-screen. MCHR1-expressing cells, fluorescence antagonist assay. AID 2148. shares compounds with GPR7 antag. 2,400 compounds, 62% hits. inhibition, % at 4.4 µM; in the data active means inhibition above about 22%;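 further: 0% = vehicle with agonist and 100% = vehicle without agonist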
* = called active by the depositor; x = not tested or not shown. A selection: hits, their analogues and other compounds. The true share with any hit is near 4.6%.

SMILES	CHO parental Ca	GPR7 antag	TAAR1 antag	OX1R antag-1	OX1R antag-2	TAAR1 agonist	GPR7 antag conf	MCHR1 antagonist
COc1ccc(CN(C)C(=O)C23CC4CC(CC(Cl)(C4)C2)C3)c(OC)c1OC	-3	25*	1	-8	14	-2	0	23*
CCOc1ccc(S(=O)(=O)N2CCN(Cc3ccccc3)CC2)cc1	2	28*	2	-17	2	11	20	28*
CCCCCCSc1ccc(-c2nc3ccc(C)cn3c2NCc2ccccc2)cc1OC	-23	x	3	-55	32	-1	x	x
COc1ccc(NC(=O)C(OC(=O)c2cnccn2)c2ccccc2)cc1Cl (centres undefined)	-11	32*	-24	-12	24	2	19	20
CCCCCOc1ccc(Cn2ccnc2)cc1[N+](=O)[O-]	-8	21*	16	-22	11	1	37*	48*
COc1ccc(CCN2C(=O)COc3ccccc3C2C(=O)NC(C)(C)C)cc1OC (centres undefined)	x	x	-13	x	x	4	x	x
O=[N+]([O-])c1cc(Br)c(OCc2nnc(-c3ccccc3)o2)c(Br)c1	-13	-4	12	-22	7	4	x	x
COc1cccc(NC(=O)CN2CCc3ccccc3C2)c1	-20	-4	-24	-23	8	3	x	x
COc1ccc(C(CNC(=O)c2cccc(NS(=O)(=O)c3ccccc3)c2)N(C)C)cc1 (centres undefined)	-27	-7	-18	-32	10	5	x	x
CC(C=NN=C1C(=O)Nc2ccccc21)=Cc1ccccc1	x	x	-13	x	x	4	x	x
O=C(NCCc1cccs1)Nc1ccc2nc([C@@H]3O[C@H](CO)[C@@H](O)[C@H]3O)[nH]c2c1	x	x	-11	x	x	13	x	x
COC(C(=O)Nc1ccc(S(=O)(=O)Nc2ccc(F)cc2)cc1)c1ccccc1 (centres undefined)	8	22*	37	12	3	56*	51*	39*
COc1ccc(CN(C)CCCn2cnc3c(OC)ncnc32)cc1OC	x	x	-21	x	x	5	x	x
O=NN(CCF)C(=O)NC1CCS(=O)(=O)CC1	x	x	-19	x	x	2	x	x
O=C(NC1CCCCC1)C(c1ccccc1)N(Cc1ccco1)C(=O)Cn1cnc2ccccc21 (centres undefined)	x	22*	-11	x	x	12	17	14
COc1ccc(NC(=O)CN(C)C(=O)c2cccc(S(=O)(=O)N3CCN(Cc4ccccc4)CC3)c2)cc1	-6	35*	x	-19	15	x	31*	46*
COc1ccccc1CNC(=O)CSc1nc(-c2ccccc2)cn1N	-3	27*	-16	10	73*	4	-10	8
Cc1cccc(OCC(O)Cn2c(=N)n(CCN3CCCCC3)c3ccccc32)c1 (centres undefined)	-19	38*	7	-12	19	4	45*	40*
CN(C)c1ccc(-c2nnn(CC(=O)NCc3ccc4c(c3)OCO4)n2)cc1	-6	24*	7	-16	21	4	1	12
O=C(NCc1cccnc1)c1cc(-c2ccc(Cl)cc2)oc1C(F)(F)F	-27	34*	-34	-25	16	4	24*	20
CC(=O)c1c(C)[nH]c(C(=O)Nc2cccc(C(F)(F)F)c2)c1C	37*	33*	9	45*	70*	9	4	59*
CC[C@H](NC(=O)[C@@H](Cc1ccccc1)NC(=O)[C@H]1O[C@@H](n2cnc3c(=O)[nH]c(N)nc32)[C@H](O)[C@@H]1O)c1ccccc1	x	x	-21	x	x	1	x	x
COc1ccccc1N(C(=O)CNC(=O)c1ccco1)C(C(=O)NC1CCCC1)c1ccco1 (centres undefined)	5	24*	16	-20	13	-3	14	8
COC(=O)C1=CN(c2ccc(C)cc2)C(N)=C(C#N)C1c1ccccc1F (centres undefined)	x	x	-4	x	x	0	x	x

High-throughput results (PubChem BioAssay)
